The text below walks through data of ChEMBL document CHEMBL1811853, “Design and evaluation of 3-aminopyrazolopyridinone kinase inhibitors inspired by the natural product indirubin” (Bioorg Med Chem, 2011).

The target in data set [1] is Insulin receptor (Homo sapiens) (UniProt P06213). Kind of data set: Inhibition of INSR at 30 uM by microfluidic mobility shift assay. The gist of the method:
(§1)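 Single-concentration screen, singlicate, 30 uM final (diluted from 1 mM DMSO solutions), fluorescently tagged peptide substrate appropriate to each kinase, ATP at apparent Km for each protein. Phosphorylated and unphosphorylated peptides separated electrophoretically; conversion is the phosphorylated peak area over the sum of both peaks. No-inhibitor and no-ATP controls; H89 reference on each plate.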

Data set [2] is described as follows: Aqueous solubility of the compound by HPLC analysis. It counts as physicochemical. The following applies: water. The gist of the method:
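Solubility determined by HPLC measurement of the concentration in saturated aqueous solutions of the compounds.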

Data set [3] deals with T1, Serine/threonine-protein kinase D2 (Homo sapiens) (UniProt Q9BZL6).
T1 sequence (whole entry): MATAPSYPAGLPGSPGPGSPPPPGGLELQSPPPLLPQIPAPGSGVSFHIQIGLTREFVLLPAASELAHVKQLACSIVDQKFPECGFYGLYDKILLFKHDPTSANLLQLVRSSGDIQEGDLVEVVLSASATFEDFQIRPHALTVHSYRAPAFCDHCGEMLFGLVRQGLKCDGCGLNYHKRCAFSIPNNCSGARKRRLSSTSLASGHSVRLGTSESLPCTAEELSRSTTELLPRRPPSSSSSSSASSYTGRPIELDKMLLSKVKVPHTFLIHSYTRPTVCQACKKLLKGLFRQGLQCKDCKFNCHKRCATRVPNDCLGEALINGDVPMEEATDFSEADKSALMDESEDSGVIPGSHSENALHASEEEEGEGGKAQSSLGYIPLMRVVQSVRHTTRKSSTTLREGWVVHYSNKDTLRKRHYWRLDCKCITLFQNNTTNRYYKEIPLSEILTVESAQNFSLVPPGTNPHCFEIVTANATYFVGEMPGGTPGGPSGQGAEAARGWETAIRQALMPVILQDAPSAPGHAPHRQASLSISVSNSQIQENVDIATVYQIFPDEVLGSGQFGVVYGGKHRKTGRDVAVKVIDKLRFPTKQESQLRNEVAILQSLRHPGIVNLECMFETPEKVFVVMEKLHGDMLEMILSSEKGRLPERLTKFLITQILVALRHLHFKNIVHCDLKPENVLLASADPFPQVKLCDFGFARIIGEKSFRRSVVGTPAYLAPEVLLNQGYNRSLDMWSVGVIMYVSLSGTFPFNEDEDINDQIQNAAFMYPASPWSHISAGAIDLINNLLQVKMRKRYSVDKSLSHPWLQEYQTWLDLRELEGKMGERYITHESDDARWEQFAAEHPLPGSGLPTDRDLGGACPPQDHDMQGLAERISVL
Kind of data set: Inhibition of PKD2 at 30 uM by microfluidic mobility shift assay. The gist of the method: as §1

In data set [4] the target is Glycogen synthase kinase-3 beta (Homo sapiens) (UniProt P49841). Kind of data set: Inhibition of GSK3B at 30 uM by microfluidic mobility shift assay. The gist of the method: as §1
Sequence of Glycogen synthase kinase-3 beta (Homo sapiens) (P49841 whole entry, looked up): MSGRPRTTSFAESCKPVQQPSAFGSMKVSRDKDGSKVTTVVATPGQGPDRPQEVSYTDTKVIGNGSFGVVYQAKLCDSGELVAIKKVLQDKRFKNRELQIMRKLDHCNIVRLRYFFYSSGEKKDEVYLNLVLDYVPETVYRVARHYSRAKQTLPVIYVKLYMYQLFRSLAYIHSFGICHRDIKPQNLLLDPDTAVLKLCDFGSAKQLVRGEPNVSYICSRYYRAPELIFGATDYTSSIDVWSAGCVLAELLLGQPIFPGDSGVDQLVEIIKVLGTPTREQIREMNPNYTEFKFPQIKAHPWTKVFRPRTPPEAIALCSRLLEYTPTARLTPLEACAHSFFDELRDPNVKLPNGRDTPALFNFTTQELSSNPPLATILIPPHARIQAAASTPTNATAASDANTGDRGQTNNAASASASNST
The target of data set [5] is Mitogen-activated protein kinase 3 (Homo sapiens) (UniProt P27361). Briefly: Inhibition of ERK1 at 30 uM by microfluidic mobility shift assay. The gist of the method: as §1
Sequence of Mitogen-activated protein kinase 3 (Homo sapiens) (P27361 whole entry): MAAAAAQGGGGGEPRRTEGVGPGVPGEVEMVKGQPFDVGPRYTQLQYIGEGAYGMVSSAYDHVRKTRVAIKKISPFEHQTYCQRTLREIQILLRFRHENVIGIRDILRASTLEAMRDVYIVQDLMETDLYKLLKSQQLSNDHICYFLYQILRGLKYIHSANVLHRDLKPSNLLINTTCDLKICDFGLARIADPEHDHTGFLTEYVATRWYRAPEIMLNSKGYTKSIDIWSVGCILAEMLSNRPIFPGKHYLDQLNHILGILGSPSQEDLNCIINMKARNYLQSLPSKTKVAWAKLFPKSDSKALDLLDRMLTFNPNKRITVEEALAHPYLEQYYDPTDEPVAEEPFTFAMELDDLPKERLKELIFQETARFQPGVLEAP
The target of data set [6] is Tyrosine-protein kinase Fyn (Homo sapiens, UniProt P06241). Kind of data set: Inhibition of FYN at 30 uM by microfluidic mobility shift assay. The method in brief: as §1
Sequence of Tyrosine-protein kinase Fyn (P06241 2-537 limits assumed): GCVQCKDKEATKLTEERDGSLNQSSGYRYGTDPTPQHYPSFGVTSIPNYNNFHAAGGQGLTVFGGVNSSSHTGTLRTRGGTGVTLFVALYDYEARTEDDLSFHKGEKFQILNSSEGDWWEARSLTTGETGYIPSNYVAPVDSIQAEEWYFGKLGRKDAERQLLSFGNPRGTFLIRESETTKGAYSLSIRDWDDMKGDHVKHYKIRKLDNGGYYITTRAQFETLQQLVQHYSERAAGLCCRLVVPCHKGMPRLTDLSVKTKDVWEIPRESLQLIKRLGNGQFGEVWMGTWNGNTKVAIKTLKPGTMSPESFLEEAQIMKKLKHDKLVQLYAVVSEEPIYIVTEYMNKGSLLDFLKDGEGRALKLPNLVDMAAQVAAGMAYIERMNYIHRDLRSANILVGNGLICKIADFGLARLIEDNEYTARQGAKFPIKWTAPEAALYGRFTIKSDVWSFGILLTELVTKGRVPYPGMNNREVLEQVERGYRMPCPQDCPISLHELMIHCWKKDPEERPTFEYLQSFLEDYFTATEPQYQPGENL
Data set [7] deals with RAC-alpha serine/threonine-protein kinase (Homo sapiens) (UniProt P31749). Briefly: Inhibition of AKT1 at 30 uM by microfluidic mobility shift assay. The method in brief:
as §1

In data set [8] the target is T2, MAP kinase-activated protein kinase 5 (Homo sapiens) (UniProt Q8IW41).
T2 sequence (whole entry): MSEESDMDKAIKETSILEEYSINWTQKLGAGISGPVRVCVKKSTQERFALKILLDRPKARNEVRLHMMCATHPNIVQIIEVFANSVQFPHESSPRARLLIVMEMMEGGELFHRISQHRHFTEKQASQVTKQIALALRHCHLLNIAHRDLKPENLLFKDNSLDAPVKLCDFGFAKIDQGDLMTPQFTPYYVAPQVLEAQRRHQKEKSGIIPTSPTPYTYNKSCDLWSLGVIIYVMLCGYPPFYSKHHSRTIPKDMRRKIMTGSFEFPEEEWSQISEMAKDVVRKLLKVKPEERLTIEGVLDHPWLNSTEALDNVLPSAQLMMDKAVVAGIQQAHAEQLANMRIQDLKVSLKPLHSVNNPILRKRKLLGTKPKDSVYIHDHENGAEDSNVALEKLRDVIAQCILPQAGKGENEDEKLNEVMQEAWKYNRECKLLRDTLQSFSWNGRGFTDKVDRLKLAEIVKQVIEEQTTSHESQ
Briefly: Inhibition of PRAK1 at 30 uM by microfluidic mobility shift assay. The method in brief:
as §1

In data set [9] the target is Tyrosine-protein kinase Lyn (Homo sapiens, UniProt P07948). Briefly: Inhibition of LYN at 30 uM by microfluidic mobility shift assay. The gist of the method:
as §1

Data set [10] deals with Tyrosine-protein kinase ABL1 (Homo sapiens, UniProt P00519). Kind of data set: Inhibition of ABL at 30 uM by microfluidic mobility shift assay. The gist of the method:
as §1

The target in data set [11] is Serine/threonine-protein kinase Chk2 (Homo sapiens, UniProt O96017). Briefly: Inhibition of CHK2 at 30 uM by microfluidic mobility shift assay. The method in brief: as §1
Sequence of Serine/threonine-protein kinase Chk2 (O96017 whole entry): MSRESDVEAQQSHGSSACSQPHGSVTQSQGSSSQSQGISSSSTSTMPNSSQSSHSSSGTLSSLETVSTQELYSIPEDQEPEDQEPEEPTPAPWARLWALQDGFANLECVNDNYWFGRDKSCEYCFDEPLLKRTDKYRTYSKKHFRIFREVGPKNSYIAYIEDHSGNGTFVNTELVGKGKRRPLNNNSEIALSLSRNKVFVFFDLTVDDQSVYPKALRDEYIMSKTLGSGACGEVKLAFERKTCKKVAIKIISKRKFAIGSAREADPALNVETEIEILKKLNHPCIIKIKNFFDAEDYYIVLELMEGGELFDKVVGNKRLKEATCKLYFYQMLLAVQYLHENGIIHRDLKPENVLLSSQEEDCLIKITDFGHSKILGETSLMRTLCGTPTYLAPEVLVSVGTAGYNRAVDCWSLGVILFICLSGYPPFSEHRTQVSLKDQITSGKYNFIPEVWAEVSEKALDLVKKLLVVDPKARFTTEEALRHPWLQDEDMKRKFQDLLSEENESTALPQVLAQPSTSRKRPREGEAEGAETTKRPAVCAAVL
Data set [12] concerns the target Ribosomal protein S6 kinase alpha-5 (Homo sapiens) (UniProt O75582). Briefly: Inhibition of MSK1 at 30 uM by microfluidic mobility shift assay. The method in brief: as §1
In data set [13] the target is RAC-beta serine/threonine-protein kinase (Homo sapiens) (UniProt P31751). Briefly: Inhibition of AKT2 at 30 uM by microfluidic mobility shift assay. The method in brief: as §1
Data set [14] addresses Proto-oncogene tyrosine-protein kinase Src (Homo sapiens, UniProt P12931). Briefly: Inhibition of SRC at 30 uM by microfluidic mobility shift assay. The method in brief: as §1
The target in data set [15] is MAP kinase-activated protein kinase 2 (Homo sapiens, UniProt P49137). Kind of data set: Inhibition of MAPKAPK2 at 30 uM by microfluidic mobility shift assay. The method in brief: as §1
Sequence of MAP kinase-activated protein kinase 2 (P49137 whole entry, looked up): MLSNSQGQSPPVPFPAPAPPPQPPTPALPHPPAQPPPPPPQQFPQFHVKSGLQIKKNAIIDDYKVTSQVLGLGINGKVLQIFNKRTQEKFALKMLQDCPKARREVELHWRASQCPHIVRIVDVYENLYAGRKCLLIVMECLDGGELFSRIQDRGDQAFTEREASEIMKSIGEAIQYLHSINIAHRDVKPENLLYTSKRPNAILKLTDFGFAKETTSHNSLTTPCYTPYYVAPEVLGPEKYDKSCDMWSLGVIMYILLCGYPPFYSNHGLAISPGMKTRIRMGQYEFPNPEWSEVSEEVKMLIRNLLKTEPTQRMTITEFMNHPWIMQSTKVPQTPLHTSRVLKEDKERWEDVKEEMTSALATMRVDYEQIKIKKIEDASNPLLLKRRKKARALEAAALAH
Data set [16] deals with T3, Aurora kinase A (Homo sapiens) (UniProt O14965).
T3 sequence (whole entry): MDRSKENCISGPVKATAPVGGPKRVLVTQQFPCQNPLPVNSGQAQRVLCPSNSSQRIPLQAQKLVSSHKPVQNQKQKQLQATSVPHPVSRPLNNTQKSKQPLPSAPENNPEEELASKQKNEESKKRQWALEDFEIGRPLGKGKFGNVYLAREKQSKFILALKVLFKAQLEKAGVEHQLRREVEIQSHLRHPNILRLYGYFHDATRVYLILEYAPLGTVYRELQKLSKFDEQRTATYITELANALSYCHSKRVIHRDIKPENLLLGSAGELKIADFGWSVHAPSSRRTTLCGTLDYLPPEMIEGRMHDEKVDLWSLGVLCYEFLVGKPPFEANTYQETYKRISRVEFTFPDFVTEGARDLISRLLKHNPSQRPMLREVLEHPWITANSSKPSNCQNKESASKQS
Kind of data set: Inhibition of AurA at 30 uM by microfluidic mobility shift assay. The method in brief: as §1

The target in data set [17] is T4, Protein kinase C zeta type (Homo sapiens) (UniProt Q05513).
T4 sequence (whole entry): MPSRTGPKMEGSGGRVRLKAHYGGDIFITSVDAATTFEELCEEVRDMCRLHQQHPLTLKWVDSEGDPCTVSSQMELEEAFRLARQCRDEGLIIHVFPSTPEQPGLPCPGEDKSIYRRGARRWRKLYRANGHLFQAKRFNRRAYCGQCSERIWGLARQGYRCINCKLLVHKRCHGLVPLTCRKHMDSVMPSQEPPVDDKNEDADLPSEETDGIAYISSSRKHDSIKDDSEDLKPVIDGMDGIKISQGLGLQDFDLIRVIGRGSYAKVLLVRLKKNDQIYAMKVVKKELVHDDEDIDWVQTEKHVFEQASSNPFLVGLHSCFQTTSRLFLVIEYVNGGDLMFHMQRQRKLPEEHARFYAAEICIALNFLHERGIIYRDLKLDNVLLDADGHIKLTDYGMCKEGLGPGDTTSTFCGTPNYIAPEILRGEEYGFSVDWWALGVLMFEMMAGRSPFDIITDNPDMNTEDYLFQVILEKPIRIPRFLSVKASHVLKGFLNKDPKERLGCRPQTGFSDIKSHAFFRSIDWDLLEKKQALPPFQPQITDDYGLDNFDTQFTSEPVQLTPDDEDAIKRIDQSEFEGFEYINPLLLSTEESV
Kind of data set: Inhibition of PKCz at 30 uM by microfluidic mobility shift assay. The method in brief:
as §1

The target of data set [18] is Tyrosine-protein kinase Lck (Homo sapiens, UniProt P06239). Briefly: Inhibition of LCK at 30 uM by microfluidic mobility shift assay. The gist of the method: as §1
Sequence of Tyrosine-protein kinase Lck (P06239 2-509 limits assumed): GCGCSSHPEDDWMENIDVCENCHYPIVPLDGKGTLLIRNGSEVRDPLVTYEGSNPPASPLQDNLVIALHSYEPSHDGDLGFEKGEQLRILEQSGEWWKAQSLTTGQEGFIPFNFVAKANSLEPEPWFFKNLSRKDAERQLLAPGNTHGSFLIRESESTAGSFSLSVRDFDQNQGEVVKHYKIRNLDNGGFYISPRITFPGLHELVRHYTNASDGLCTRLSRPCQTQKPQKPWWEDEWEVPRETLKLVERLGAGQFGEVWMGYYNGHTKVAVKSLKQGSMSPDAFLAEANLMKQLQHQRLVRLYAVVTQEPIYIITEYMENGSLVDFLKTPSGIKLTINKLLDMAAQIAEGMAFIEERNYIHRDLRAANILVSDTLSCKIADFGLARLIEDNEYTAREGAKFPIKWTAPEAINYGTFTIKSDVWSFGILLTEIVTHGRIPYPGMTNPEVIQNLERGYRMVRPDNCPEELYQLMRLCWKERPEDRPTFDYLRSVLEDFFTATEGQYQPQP
Data set [19] addresses Mitogen-activated protein kinase 14 (Homo sapiens, UniProt Q16539). Briefly: Inhibition of p38alpha at 30 uM by microfluidic mobility shift assay. The gist of the method: as §1
Data set [20] addresses Mitogen-activated protein kinase 1 (Homo sapiens) (UniProt P28482). Briefly: Inhibition of ERK2 at 30 uM by microfluidic mobility shift assay. The method in brief: as §1
The target in data set [21] is Ribosomal protein S6 kinase alpha-1 (Homo sapiens) (UniProt Q15418). Briefly: Inhibition of RSK1 at 30 uM by microfluidic mobility shift assay. The method in brief: as §1
Data set [22] can be described thus: Inhibition of PKA at 30 uM by microfluidic mobility shift assay. The method in brief:
as §1

Data set [23] deals with T5, Serine/threonine-protein kinase Chk1 (Homo sapiens) (UniProt O14757).
T5 sequence (whole entry): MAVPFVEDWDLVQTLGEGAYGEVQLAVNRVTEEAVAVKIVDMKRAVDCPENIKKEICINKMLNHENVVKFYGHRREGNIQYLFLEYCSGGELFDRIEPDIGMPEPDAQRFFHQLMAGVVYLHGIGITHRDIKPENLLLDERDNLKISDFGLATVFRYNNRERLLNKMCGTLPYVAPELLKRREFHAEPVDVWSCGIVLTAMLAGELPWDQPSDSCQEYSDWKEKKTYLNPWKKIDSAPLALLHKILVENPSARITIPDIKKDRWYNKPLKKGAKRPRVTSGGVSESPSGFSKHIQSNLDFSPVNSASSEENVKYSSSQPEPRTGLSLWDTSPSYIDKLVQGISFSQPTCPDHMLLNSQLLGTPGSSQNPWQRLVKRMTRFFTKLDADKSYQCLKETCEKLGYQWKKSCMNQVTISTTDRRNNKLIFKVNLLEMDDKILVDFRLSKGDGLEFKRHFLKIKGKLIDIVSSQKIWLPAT
Briefly: Inhibition of CHK1 at 30 uM by microfluidic mobility shift assay. The method in brief:
as §1

By inhibition is commonly meant the relative decrease from the control value, in per cent. Usually solubility stands for the concentration that dissolves in the medium under given conditions. Read a low solubility as a poorly soluble substance.

SMILES strings stand for the structures. Converted amounts (≈) assume the structure as drawn.

Sequence of Mitogen-activated protein kinase 14 (Q16539 whole entry): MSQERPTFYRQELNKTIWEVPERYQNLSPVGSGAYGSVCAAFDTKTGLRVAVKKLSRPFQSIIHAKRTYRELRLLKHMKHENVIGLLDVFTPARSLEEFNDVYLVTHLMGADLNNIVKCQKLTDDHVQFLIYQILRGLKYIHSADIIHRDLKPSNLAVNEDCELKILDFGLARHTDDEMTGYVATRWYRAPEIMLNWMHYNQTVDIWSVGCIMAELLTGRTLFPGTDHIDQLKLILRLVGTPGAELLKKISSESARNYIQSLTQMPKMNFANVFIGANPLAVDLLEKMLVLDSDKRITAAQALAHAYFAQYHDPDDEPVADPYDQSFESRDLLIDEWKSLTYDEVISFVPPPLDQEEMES
Sequence of Ribosomal protein S6 kinase alpha-5 (Homo sapiens) (O75582 whole entry, looked up): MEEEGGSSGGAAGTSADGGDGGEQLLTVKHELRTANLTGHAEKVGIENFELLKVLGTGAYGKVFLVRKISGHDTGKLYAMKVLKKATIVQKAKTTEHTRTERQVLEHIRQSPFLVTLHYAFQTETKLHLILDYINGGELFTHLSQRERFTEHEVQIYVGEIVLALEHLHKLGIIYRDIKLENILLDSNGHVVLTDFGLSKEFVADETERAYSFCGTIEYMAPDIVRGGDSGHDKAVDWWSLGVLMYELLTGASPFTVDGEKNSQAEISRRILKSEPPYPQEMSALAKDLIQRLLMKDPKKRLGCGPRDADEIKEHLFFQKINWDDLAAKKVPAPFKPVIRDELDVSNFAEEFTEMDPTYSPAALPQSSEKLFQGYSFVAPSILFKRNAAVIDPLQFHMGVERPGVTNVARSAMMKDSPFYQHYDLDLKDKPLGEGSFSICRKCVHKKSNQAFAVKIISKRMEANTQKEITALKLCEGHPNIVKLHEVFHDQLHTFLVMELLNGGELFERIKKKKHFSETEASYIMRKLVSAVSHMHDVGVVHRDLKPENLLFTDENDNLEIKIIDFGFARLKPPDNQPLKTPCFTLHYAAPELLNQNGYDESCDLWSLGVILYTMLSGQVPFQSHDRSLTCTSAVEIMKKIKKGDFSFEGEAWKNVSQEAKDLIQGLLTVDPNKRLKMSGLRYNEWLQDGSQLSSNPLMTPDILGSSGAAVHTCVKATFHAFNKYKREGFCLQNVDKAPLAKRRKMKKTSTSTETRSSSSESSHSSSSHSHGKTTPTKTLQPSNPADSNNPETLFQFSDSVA
Sequence of Proto-oncogene tyrosine-protein kinase Src (P12931 2-536 limits assumed): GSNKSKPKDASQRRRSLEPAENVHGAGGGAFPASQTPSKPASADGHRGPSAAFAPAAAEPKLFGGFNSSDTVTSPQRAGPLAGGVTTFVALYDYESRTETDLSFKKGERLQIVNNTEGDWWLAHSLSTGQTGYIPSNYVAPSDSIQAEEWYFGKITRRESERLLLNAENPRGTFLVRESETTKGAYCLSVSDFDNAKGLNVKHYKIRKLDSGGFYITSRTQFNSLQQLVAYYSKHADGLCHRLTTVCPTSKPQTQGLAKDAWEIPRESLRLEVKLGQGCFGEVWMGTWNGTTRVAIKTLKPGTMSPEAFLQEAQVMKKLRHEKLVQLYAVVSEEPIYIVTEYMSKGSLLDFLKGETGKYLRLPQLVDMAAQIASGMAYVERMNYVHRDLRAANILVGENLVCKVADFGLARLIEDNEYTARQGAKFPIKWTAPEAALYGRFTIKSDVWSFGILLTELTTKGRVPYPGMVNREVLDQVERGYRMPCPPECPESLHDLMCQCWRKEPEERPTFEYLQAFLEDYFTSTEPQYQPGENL
Sequence of RAC-alpha serine/threonine-protein kinase (Homo sapiens) (P31749 whole entry): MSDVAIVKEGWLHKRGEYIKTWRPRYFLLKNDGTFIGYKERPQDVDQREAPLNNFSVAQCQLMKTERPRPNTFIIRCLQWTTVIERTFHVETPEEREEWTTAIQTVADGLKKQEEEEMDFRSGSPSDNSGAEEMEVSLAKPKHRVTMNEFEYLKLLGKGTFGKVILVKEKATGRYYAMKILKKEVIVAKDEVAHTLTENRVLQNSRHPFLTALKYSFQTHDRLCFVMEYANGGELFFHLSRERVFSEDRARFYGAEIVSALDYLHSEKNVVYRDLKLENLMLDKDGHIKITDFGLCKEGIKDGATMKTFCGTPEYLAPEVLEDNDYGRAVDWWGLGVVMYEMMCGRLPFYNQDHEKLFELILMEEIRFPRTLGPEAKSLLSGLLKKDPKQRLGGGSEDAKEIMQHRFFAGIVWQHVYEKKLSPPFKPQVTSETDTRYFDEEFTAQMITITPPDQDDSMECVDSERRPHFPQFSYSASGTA

With `Cc1[nH]c(=O)c2c(N)n(-c3ccccc3)nc2c1-c1ccccc1`, the inhibition is 10% in data set [1]; -3% in [3]; 16% in data set [4]; 14% in data set [5]; 62% in data set [6]; -8% in data set [7]. Moreover, the inhibition in data set [8] is 6%; in data set [9], 71%; in [10] it was 42%; in [11], -1%; in data set [12], 2%; in [13] it was 4%. Besides, the inhibition was 71% in data set [14]; 9% in [15]; 4% in [16]; 26% in data set [17]; 73% in data set [18]; 78% in data set [19]. For the same molecule, the inhibition in data set [20] was 8%; in [21], -2%. In data set [2], this molecule came in with a solubility of 7 µg/mL (≈ 22.1 µM).

For `Cc1cc2nn(-c3ccccc3)c(N)c2c(=O)[nH]1`, the inhibition in data set [1] was 4%; in data set [3], -1%; in data set [22] it was -8%; in data set [23], -9%; in data set [4], 9%; in data set [5] it was 7%. The inhibition was 22% in data set [6]; 5% in data set [7]; 5% in data set [8]; 9% in data set [9]; 20% in data set [10]; -4% in data set [11]. The inhibition in data set [12] was 4%; in [13], 1%; in data set [14], 26%; in data set [15], -4%; in [16], 6%; in data set [18], 24%. In addition, the inhibition in data set [19] turned out to be 26%; in data set [20], 7%. The solubility in data set [2] stood at 69 µg/mL (≈ 287 µM).

As for `Cn1nc(N)c2cnc(-c3ccccc3)cc21`, the inhibition in data set [1] worked out at 9%; in [3] it was 5%; in data set [22], 1%; in data set [23] it was 1%; in data set [4], 17%; in data set [5] it was 9%. For the same molecule, the inhibition in data set [6] was 8%; in data set [7], 4%; in data set [8] it was 5%; in data set [9] it was 7%; in [10], 10%; in data set [11], 5%. The inhibition worked out at 4% in data set [12]; 6% in data set [13]; 7% in [14]; 7% in data set [15]; 33% in data set [16]; 11% in data set [18]. Moreover, the inhibition came to 0% in data set [19], 4% in data set [20] and 2% in [21]. The molecule further displayed a solubility in data set [2] of 259 µg/mL (≈ 1150 µM).
